# Experimental data collected from several papers.
# Compare with care: the assays were run in different laboratories.
# Organism: Enterococcus faecalis
Structure (SMILES),assay,system,conditions,measurement,result
CCCCCCCCCCCCCCCC(=O)NS(=O)(=O)OC1CCOCC1,"microbial growth, broth dilution",ATCC33186,,MIC,25 µg/mL
CC(C)C(C)CCCCCCCCCCCc1cc(O)cc(O)c1 (centres unmarked),microbial growth,ATCC29212,,IC50,13.2 µM
CCCCCCCCCCCC(=O)NP(=O)(O)O,microbial growth,ATCC33186,,MIC,200 µg/mL
CCCCCCCCCCCCCCCC(=O)NS(=O)(=O)OC1CCCCC1,"microbial growth, broth dilution",ATCC33186,,MIC,12.5 µg/mL
COc1ccc(OS(=O)(=O)NC(=O)CCCCc2ccccc2)cc1,microbial growth,ATCC33186,,MIC,> 200 µg/mL
CC1(C)S[C@@H]2[C@H](NC(=O)COc3ccccc3)C(=O)N2[C@H]1C(=O)O,microbial killing,,"drug-resistant strain, clinical isolate",MBC,> 128 µg/mL
CCC(CCCCCCCCCCc1cc(O)cc(O)c1)C(C)C (centres unmarked),microbial growth,ATCC29212,,IC50,9.23 µM
COc1ccc(CNO)c(C)c1,microbial growth,ATCC19433,8 h,MIC50,< 80 µg/mL
CC(C)CCCCCCCCCCCCCCCc1cc(O)cc(O)c1,microbial growth,ATCC29212,,IC50,15.3 µM
CCCCCCCCCCCCCCCC(=O)NS(=O)(=O)Oc1ccc(OC)cc1,microbial growth,ATCC33186,,MIC,> 200 µg/mL
CCCCCCCCCCCCCCCC(=O)NS(=O)(=O)OC1CCN(C(=O)OC(C)(C)C)CC1,"microbial growth, broth dilution",ATCC33186,,MIC,25 µg/mL
CC1(C)S[C@@H]2[C@H](NC(=O)[C@H](N)c3ccccc3)C(=O)N2[C@H]1C(=O)O,"microbial growth, well diffusion",ATCC51299,60000 µg/mL,inhibition zone,28 mm
O=C(CCCCc1ccccc1)CP(=O)(O)O,microbial growth,ATCC33186,,MIC,> 200 µg/mL
C=C(NC(=O)C(=C)NC(=O)c1csc(C2=N[C@@H]3c4csc(n4)[C@H]4NC(=O)c5csc(n5)[C@H]([C@](C)(O)[C@@H](C)O)NC(=O)[C@H]5CSC(=N5)/C(=C/C)NC(=O)[C@H]([C@@H](C)O)NC(=O)c5csc(n5)[C@]3(CC2)NC(=O)[C@H](C)NC(=O)C(=C)NC(=O)[C@H](C)NC(=O)[C@H]([C@@H](C)CC)N[C@@H]2C=Cc3c([C@H](C)O)cc(nc3[C@H]2O)C(=O)O[C@@H]4C)n1)C(N)=O,microbial growth,VRE,,MIC,0.12 µg/mL
